For orientation: Ki means the equilibrium dissociation constant of an inhibitor or competing ligand from its target. Low values mean a stronger hold on the target, high ones a looser hold on the target. As a reminder, the IC50 is the midpoint of a concentration-inhibition curve. Low values mean greater potency, high ones weaker potency.

Results on nine compounds are retold here after ChEMBL document CHEMBL1154939, “Novel multiple opioid ligands based on 4-aminobenzazepinone (Aba), azepinoindole (Aia) and tetrahydroisoquinoline (Tic) scaffolds” (Bioorg Med Chem Lett, 2010).

Active and inactive are the calls of the source. The rule behind the calls is not given here. Numbered stars: 1 amine (or outer) side, 2 acyl side, 3 side chain; on linkers, the order of the positions; unused ones are H or OH. Bridge positions count the residues as written; N and C are the ends. Square brackets hold non-standard residues; d marks the D form. Peptide text beside a SMILES is read from it. I, II: the chains in the order shown. Dmt = Cc1cc(O)cc(C)c1C[C@H](N)C(=O)O; Ethylenediamine = C(CN[*:2])N[*:1]; Tic = O=C(O)[C@@H]1Cc2ccccc2CN1

The target of test [1] is Mu-type opioid receptor (Rattus norvegicus, UniProt P33535). Kind of test: Displacement of [3H]DAMGO from mu opioid receptor in rat brain membranes. The test is classed as cell membranes. In short, it runs like this:
(§1)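 Equilibrium competition binding on P2 membrane preparation of rat brain; mu sites labelled with [3H]DAMGO, delta sites with [3H]deltorphin II. Five to eight graded peptide doses, duplicate wells; Ki via Cheng-Prusoff. Mean ± SEM from three to six independent assays using different synaptosomal preparations.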
For orientation: In a radioligand displacement assay an active substance lowers the binding of a labelled ligand.

Test [2] addresses Delta-type opioid receptor (Rattus norvegicus, UniProt P33533). Nature of the test: Displacement of [3H]deltorphin 2 from delta opioid receptor in rat brain membranes. In kind it is cell membranes. The gist of the method: as §1
In test [3] the target is Mu-type opioid receptor (Cavia porcellus, UniProt P97266). Nature of the test: Antagonist activity at mu opioid receptor in guinea pig ileum. The test is classed as functional, tissue-based.
For test [4], the target named is Delta-type opioid receptor (Mus musculus, UniProt P32300). Kind of test: Antagonist activity at delta opioid receptor in mouse vas deferens. The test is classed as functional, tissue-based.
Test [5] is filed under the species Rattus norvegicus. Kind of test: Selectivity ratio of Ki for rat delta opioid receptor to Ki for rat mu opioid receptor.
Test [6] concerns the target Mu-type opioid receptor (Homo sapiens) (UniProt P35372). Nature of the test: Antagonist activity at mu opioid receptor in human SK-N-SH cells assessed as inhibition of loperamide-stimulated [35S]-GTPgammaS binding after 60 mins by liquid scintillation counting. The test is classed as functional, cell-based. In short, it runs like this: (§2)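 [35S]GTPγS binding in cell membranes: delta antagonism measured against deltorphin C-stimulated binding in NG108-15 membranes, mu antagonism against loperamide-stimulated binding in SK-N-SH membranes; antagonism expressed as pA2 from rightward shift of agonist dose-response curves.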

Test [7] concerns the target Delta-type opioid receptor (Rattus norvegicus) (UniProt P33533). Kind of test: Antagonist activity at delta opioid receptor in rat NG108-15 cells assessed as inhibition of deltorphin C-stimulated [35S]-GTPgammaS binding after 60 mins by scintillation counting. The test is classed as functional, cell-based. The gist of the method:
as §2
Background: Binding of GTPγS marks nucleotide exchange on a G protein.

The species named for test [8] is Rattus norvegicus. Nature of the test: Selectivity ratio of Ki for rat mu opioid receptor to Ki for rat delta opioid receptor.

Sequence of Mu-type opioid receptor (Rattus norvegicus, UniProt P33535) (P33535 whole entry): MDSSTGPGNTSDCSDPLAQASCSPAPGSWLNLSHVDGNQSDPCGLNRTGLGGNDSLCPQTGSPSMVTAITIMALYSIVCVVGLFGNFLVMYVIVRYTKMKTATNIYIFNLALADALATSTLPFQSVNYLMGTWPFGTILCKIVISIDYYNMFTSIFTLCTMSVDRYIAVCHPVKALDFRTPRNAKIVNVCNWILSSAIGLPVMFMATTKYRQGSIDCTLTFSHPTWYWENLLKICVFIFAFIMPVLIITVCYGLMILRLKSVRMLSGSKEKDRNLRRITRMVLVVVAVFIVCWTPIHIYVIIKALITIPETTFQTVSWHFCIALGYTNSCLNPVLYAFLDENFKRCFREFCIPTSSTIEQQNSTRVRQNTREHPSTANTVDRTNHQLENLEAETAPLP
Sequence of Mu-type opioid receptor (Cavia porcellus, UniProt P97266) (P97266 whole entry): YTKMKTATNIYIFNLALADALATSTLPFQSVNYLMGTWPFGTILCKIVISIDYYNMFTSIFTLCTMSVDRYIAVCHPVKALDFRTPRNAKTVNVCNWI
Sequence of Mu-type opioid receptor (Homo sapiens) (P35372 whole entry): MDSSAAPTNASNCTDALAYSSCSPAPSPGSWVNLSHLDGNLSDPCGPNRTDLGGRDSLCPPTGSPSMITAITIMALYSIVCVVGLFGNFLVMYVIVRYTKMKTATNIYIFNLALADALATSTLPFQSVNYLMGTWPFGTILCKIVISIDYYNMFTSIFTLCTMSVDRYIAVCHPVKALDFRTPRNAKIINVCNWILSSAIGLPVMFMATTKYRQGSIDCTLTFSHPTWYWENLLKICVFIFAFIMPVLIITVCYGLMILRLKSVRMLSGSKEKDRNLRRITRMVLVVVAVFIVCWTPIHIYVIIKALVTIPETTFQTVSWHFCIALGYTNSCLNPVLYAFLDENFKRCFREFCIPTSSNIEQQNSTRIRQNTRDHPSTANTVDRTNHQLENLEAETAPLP
Sequence of Delta-type opioid receptor (Mus musculus, UniProt P32300) (P32300 whole entry): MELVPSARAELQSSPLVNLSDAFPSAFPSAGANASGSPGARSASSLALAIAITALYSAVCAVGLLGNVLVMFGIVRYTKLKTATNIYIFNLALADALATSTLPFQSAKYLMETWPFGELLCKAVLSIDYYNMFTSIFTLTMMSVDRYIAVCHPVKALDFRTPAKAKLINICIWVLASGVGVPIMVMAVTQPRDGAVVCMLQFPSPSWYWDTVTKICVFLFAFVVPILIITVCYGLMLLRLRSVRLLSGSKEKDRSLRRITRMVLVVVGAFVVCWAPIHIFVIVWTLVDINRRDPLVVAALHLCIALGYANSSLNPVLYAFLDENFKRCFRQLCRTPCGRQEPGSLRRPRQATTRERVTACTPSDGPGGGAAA
Sequence of Delta-type opioid receptor (Rattus norvegicus) (P33533 whole entry): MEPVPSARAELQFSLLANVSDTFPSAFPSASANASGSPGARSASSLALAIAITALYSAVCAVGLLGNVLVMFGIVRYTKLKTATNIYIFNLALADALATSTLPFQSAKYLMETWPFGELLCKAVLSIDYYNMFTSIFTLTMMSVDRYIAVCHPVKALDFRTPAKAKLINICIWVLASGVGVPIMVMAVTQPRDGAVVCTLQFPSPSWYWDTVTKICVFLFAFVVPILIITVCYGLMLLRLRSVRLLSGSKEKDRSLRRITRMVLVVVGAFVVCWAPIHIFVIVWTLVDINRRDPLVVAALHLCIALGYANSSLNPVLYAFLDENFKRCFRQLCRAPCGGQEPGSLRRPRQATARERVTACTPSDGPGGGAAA
Sequence of Delta-type opioid receptor (Rattus norvegicus, UniProt P33533) (P33533 whole entry): as above

On to `Cc1cc(O)cc(C)c1C[C@H](N)C(=O)N[C@H]1Cc2ccccc2CN(CC(=O)NCCNC(=O)CN2Cc3ccccc3C[C@H](NC(=O)[C@@H](N)Cc3c(C)cc(O)cc3C)C2=O)C1=O`, for which the Ki in test [1] was 16.1 nM; in test [2], 154 nM. The half-inhibitory concentration (IC50) in test [3] was over 10000 nM.

With `Cc1cc(O)cc(C)c1C[C@H](N)C(=O)N1Cc2ccccc2C[C@H]1C(=O)NCCN(CCNC(=O)[C@@H]1Cc2ccccc2CN1C(=O)[C@@H](N)Cc1c(C)cc(O)cc1C)CCNC(=O)[C@@H]1Cc2ccccc2CN1C(=O)[C@@H](N)Cc1c(C)cc(O)cc1C`, the inhibitory constant (Ki) came to 7.78 nM in test [1] and 3.75 nM in test [2]. For the same compound, the IC50 in test [4] and in test [3] was over 10000 nM in each case.

Take `Cc1cc(O)cc(C)c1C[C@H](N)C(=O)N1Cc2ccccc2C[C@H]1C(=O)O` (H-[Dmt]-[Tic]-OH): in test [1], affinity was put at a Ki of 3.32 nM.

Turning to `Cc1cc(O)cc(C)c1C[C@H](N)C(=O)N[C@H]1Cc2ccccc2CN(CC(=O)NCCN(CCNC(=O)CN2Cc3ccccc3C[C@H](NC(=O)[C@@H](N)Cc3c(C)cc(O)cc3C)C2=O)CCNC(=O)CN2Cc3ccccc3C[C@H](NC(=O)[C@@H](N)Cc3c(C)cc(O)cc3C)C2=O)C1=O`, the inhibition constant (Ki) in test [1] amounted to 8.06 nM; in test [2], 196 nM. The 50% inhibitory concentration (IC50) in test [4] and in test [3] was over 10000 nM throughout.

For `Cc1cc(O)cc(C)c1C[C@H](N)C(=O)N[C@@H]1Cc2c([nH]c3ccccc23)CN(CC(=O)NCc2ccc(CNC(=O)CN3Cc4[nH]c5ccccc5c4C[C@@H](NC(=O)[C@@H](N)Cc4c(C)cc(O)cc4C)C3=O)cc2)C1=O`, the inhibition constant (Ki) in test [1] was 177 nM; in test [2], 361 nM. Moreover, the Ratio Ki in test [5] turned out to be 2. Further, the pA2 result in test [6] and in test [7] was “inactive” each time.

`Cc1cc(O)cc(C)c1C[C@H](N)C(=O)N1Cc2ccccc2C[C@H]1C(=O)NCC/C=C/CCNC(=O)[C@@H]1Cc2ccccc2CN1C(=O)[C@@H](N)Cc1c(C)cc(O)cc1C` had a Ki in test [1] of 1.5 nM.

As to `Cc1cc(O)cc(C)c1C[C@@H](C(=O)N[C@H]1Cc2c([nH]c3ccccc23)CN(CC(=O)NCCNC(=O)CN2Cc3[nH]c4ccccc4c3C[C@H](NC(=O)[C@H](Cc3c(C)cc(O)cc3C)N(C)C)C2=O)C1=O)N(C)C`, the values for the inhibition constant Ki in test [1] and in test [2] were 344 nM and 101 nM, respectively. Moreover, the Ratio Ki in test [8] was 3.4. Also, the pA2 result in test [6] and in test [7] was “inactive” in each case.

Take `Cc1cc(O)cc(C)c1C[C@H](N)C(=O)N1Cc2ccccc2C[C@H]1C(=O)NCCNC(=O)[C@@H]1Cc2ccccc2CN1C(=O)[C@@H](N)Cc1c(C)cc(O)cc1C` (I: H-[Dmt]-[Tic] / II: H-[Dmt]-[Tic]; linker I:C-II:C via Ethylenediamine): the inhibition constant (Ki) was determined as 10.2 nM in test [1] and 0.96 nM in test [2]. Further, the IC50 in test [4] and in test [3] was over 10000 nM in each case.

With `Cc1cc(O)cc(C)c1C[C@H](N)C(=O)N[C@@H]1Cc2c([nH]c3ccccc23)CN(CC(=O)NCCNC(=O)CN2Cc3[nH]c4ccccc4c3C[C@@H](NC(=O)[C@@H](N)Cc3c(C)cc(O)cc3C)C2=O)C1=O`, the inhibition constant (Ki) in test [1] was found to be 139 nM; in test [2] it was 211 nM. In test [5], the Ratio Ki is 1.5. The pA2 entry in test [6] and in test [7] was “inactive” throughout.
